First the molecules themselves.
B1: Osa-1-4 twister ribozyme (parent)
chain: CCGCCUAACACUGCCAAUGCCGGUCCCAAGCCCGGAUAAAAGUGGAGGGGGCGG

The values that follow come from the RNAGym collection of RNA variant scans (doi:10.1002/anie.201605470).

In this data set the parent is B1. Kind of data set: self-cleavage, relative activity (ratio to wild type); higher = more cleavage; co-transcriptional. A digest of the protocol:
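Values are relative activity: the fraction cleaved, normalised to wild type. A doped DNA template for a 54-nucleotide twister ribozyme from Oryza sativa had 97 % wild-type base and 1 % of each other base at the 48 positions downstream of the cleavage site. The RNA was transcribed in vitro for 2 h at 37 °C so that it could cleave itself co-transcriptionally, then sequenced deeply, with cleavage status scored from the presence or absence of upstream sequence in reads.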
As for C25U G54C, the self-cleavage turned out to be 0.31.

C25U G54U: the self-cleavage was determined as 0.56.

Turning to C27A C31G, the self-cleavage amounted to 0.04.

Turning to C27A C31A, the self-cleavage was 0.06.

For the variant C27A C31U, the self-cleavage stood at 0.09.

Turning to C26A U24A, the self-cleavage is 0.03.

For the variant C26A U24G, the self-cleavage turned out to be 0.01.

For the variant C26A U24C, the self-cleavage amounted to 0.02.

Consider C27A G45C, for which the self-cleavage is 0.03.

Regarding C27A G45A, the self-cleavage came to 0.06.

As for C27A G45U, the self-cleavage came to 0.07.

With C26U G13A, the self-cleavage amounted to 0.05.

Regarding C26U G13C, the self-cleavage worked out at 0.02.

With C26U G13U, the self-cleavage was found to be 0.03.

In the case of C26G C33G, the self-cleavage was 0.04.

As for C26G C33U, the self-cleavage was found to be 0.07.

Consider C26G C33A, for which the self-cleavage was found to be 0.05.

For the variant C26G C27G, the self-cleavage came out at 0.11.

For the variant C26G C27A, the self-cleavage amounted to 0.05.

For the variant C26G C27U, the self-cleavage is 0.07.

With C26G U43G, the self-cleavage is 0.07.

Turning to C26G U43C, the self-cleavage turned out to be 0.07.

Consider C26G U43A, for which the self-cleavage is 0.09.

For the variant C26U U24C, the self-cleavage worked out at 0.07.

For the variant C26U U24A, the self-cleavage is 0.06.

Turning to C26U U24G, the self-cleavage worked out at 0.04.

With C26A G30C, the self-cleavage is 0.02.

With C26A G30A, the self-cleavage was found to be 0.01.

Regarding C26A G30U, the self-cleavage came to 0.01.

With C26G C32A, the self-cleavage amounted to 0.03.

Take C26G C32G: the self-cleavage worked out at 0.09.

For C26G C32U, the self-cleavage is 0.04.

Turning to C26G G34A, the self-cleavage stood at 0.18.

Turning to C26G G34C, the self-cleavage worked out at 0.08.

C26G G34U: the self-cleavage was 0.08.

Take C26G C9U: the self-cleavage is 0.04.

Take C26G C9A: the self-cleavage is 0.02.

Turning to C26G C9G, the self-cleavage was determined as 0.09.

C26G G22U: the self-cleavage is 0.08.

With C26G G22A, the self-cleavage came to 0.15.

Regarding C26G G22C, the self-cleavage was found to be 0.06.

With C26A C27A, the self-cleavage was found to be 0.05.

Regarding C26A C27G, the self-cleavage was 0.03.

C26A C27U: the self-cleavage was 0.03.

Regarding C26A G44U, the self-cleavage is 0.05.

On to C26A G44A, for which the self-cleavage was found to be 0.05.

C26A G44C: the self-cleavage came out at 0.05.

On to C27A C33U, for which the self-cleavage was found to be 0.1.

C27A C33A: the self-cleavage was 0.09.

C27A C33G: the self-cleavage worked out at 0.04.

C26U G22A: the self-cleavage came to 0.91.

As to C26U G22C, the self-cleavage was found to be 0.08.

Consider C26U G22U, for which the self-cleavage amounted to 0.74.

Turning to C26G G48U, the self-cleavage was 0.08.

Take C26G G48A: the self-cleavage stood at 0.06.

Turning to C26G G48C, the self-cleavage was 0.74.

Take C26A C52A: the self-cleavage was determined as 0.08.

With C26A C52G, the self-cleavage came out at 0.08.

Regarding C26A C52U, the self-cleavage stood at 0.07.

With C26A G19A, the self-cleavage came out at 0.04.

With C26A G19C, the self-cleavage came out at 0.02.

In the case of C26A G19U, the self-cleavage came to 0.03.

Regarding C26G G42C, the self-cleavage was 0.05.

For C26G G42A, the self-cleavage is 0.08.

Consider C26G G42U, for which the self-cleavage was 0.02.

In the case of C26A G35U, the self-cleavage came to 0.04.

On to C26A G35A, for which the self-cleavage is 0.06.

With C26A G35C, the self-cleavage worked out at 0.04.

With C26U G49C, the self-cleavage was 0.06.

C26U G49A: the self-cleavage came to 0.06.

As for C26U G49U, the self-cleavage was 0.06.

Consider C27A G19U, for which the self-cleavage amounted to 0.04.

In the case of C27A G19A, the self-cleavage was found to be 0.09.

With C27A G19C, the self-cleavage came out at 0.03.

C27A G47U: the self-cleavage was found to be 0.83.

As for C27A G47C, the self-cleavage turned out to be 0.36.

C27A G47A: the self-cleavage worked out at 0.24.

With C26U, the self-cleavage was determined as 0.98.

For the variant C26A, the self-cleavage came out at 0.06.

With C26G, the self-cleavage was 0.09.

In the case of C26A G22C, the self-cleavage stood at 0.02.

Consider C26A G22A, for which the self-cleavage is 0.07.

Turning to C26A G22U, the self-cleavage worked out at 0.05.

C27A G30A: the self-cleavage is 0.02.

Take C27A G30C: the self-cleavage turned out to be 0.03.

For the variant C27A G30U, the self-cleavage was 0.03.

In the case of C26U G48A, the self-cleavage was determined as 0.82.

As to C26U G48C, the self-cleavage came to 0.1.

For the variant C26U G48U, the self-cleavage was 0.08.

C26A U37C: the self-cleavage amounted to 0.07.

Consider C26A U37G, for which the self-cleavage amounted to 0.07.

On to C26A U37A, for which the self-cleavage worked out at 0.05.

As to C26U U37C, the self-cleavage is 1.

For C26U U37G, the self-cleavage is 1.03.

Regarding C26U U37A, the self-cleavage was 0.79.

For C26U U18C, the self-cleavage was 0.88.

For the variant C26U U18G, the self-cleavage was found to be 0.93.

Take C26U U18A: the self-cleavage worked out at 0.88.

For C26A G42C, the self-cleavage turned out to be 0.03.

As to C26A G42U, the self-cleavage was determined as 0.02.

Consider C26A G42A, for which the self-cleavage came out at 0.04.

Turning to C26A G13A, the self-cleavage came to 0.02.

Turning to C26A G13C, the self-cleavage was 0.01.

On to C26A G13U, for which the self-cleavage worked out at 0.02.

In the case of C27A G13C, the self-cleavage was determined as 0.01.

On to C27A G13A, for which the self-cleavage was 0.03.

Regarding C27A G13U, the self-cleavage was 0.02.

On to C27A G35C, for which the self-cleavage was 0.07.

As to C27A G35A, the self-cleavage is 0.39.

C27A G35U: the self-cleavage was found to be 0.16.

In the case of C26U G30C, the self-cleavage came to 0.04.

In the case of C26U G30A, the self-cleavage stood at 0.03.

Consider C26U G30U, for which the self-cleavage is 0.03.

Turning to C26A C33A, the self-cleavage turned out to be 0.05.

Turning to C26A C33G, the self-cleavage came out at 0.02.

Consider C26A C33U, for which the self-cleavage was determined as 0.04.

Consider C26G U37A, for which the self-cleavage turned out to be 0.09.

On to C26G U37C, for which the self-cleavage was 0.1.

Turning to C26G U37G, the self-cleavage worked out at 0.1.

For C26G G19C, the self-cleavage was 0.04.

For C26G G19U, the self-cleavage stood at 0.05.

For C26G G19A, the self-cleavage was 0.08.

Regarding C26A G47A, the self-cleavage amounted to 0.03.

With C26A G47U, the self-cleavage is 0.03.

As to C26A G47C, the self-cleavage stood at 0.02.

Turning to C26U G35C, the self-cleavage is 0.09.

For the variant C26U G35U, the self-cleavage is 0.88.

As for C26U G35A, the self-cleavage came to 0.9.

For the variant C26G G45C, the self-cleavage was 0.03.

Consider C26G G45U, for which the self-cleavage amounted to 0.02.

As to C26G G45A, the self-cleavage amounted to 0.05.

As for C26U G44C, the self-cleavage came out at 0.92.

In the case of C26U G44A, the self-cleavage came out at 0.4.

Consider C26U G44U, for which the self-cleavage turned out to be 0.71.

With C26U G53C, the self-cleavage came to 0.08.

As for C26U G53U, the self-cleavage turned out to be 0.11.

Turning to C26U G53A, the self-cleavage is 0.22.

For the variant C26U C33G, the self-cleavage was determined as 0.07.

Turning to C26U C33U, the self-cleavage worked out at 0.32.

For C26U C33A, the self-cleavage stood at 0.09.

For C26A G45U, the self-cleavage worked out at 0.02.

Turning to C26A G45C, the self-cleavage came to 0.02.

For the variant C26A G45A, the self-cleavage was 0.02.

For C26G G50C, the self-cleavage is 0.09.

Take C26G G50A: the self-cleavage amounted to 0.1.

Take C26G G50U: the self-cleavage was determined as 0.09.

Take C26G G35U: the self-cleavage was 0.09.

As for C26G G35A, the self-cleavage turned out to be 0.08.

Regarding C26G G35C, the self-cleavage was found to be 0.07.

Turning to C26A G49U, the self-cleavage is 0.02.

With C26A G49C, the self-cleavage is 0.02.

In the case of C26A G49A, the self-cleavage was determined as 0.02.

For C26G U12A, the self-cleavage was determined as 0.07.

Consider C26G U12G, for which the self-cleavage was 0.07.

As for C26G U12C, the self-cleavage came out at 0.05.

As for C26U U12G, the self-cleavage is 0.23.

Turning to C26U U12C, the self-cleavage came to 0.09.

As to C26U U12A, the self-cleavage amounted to 0.2.

Turning to C26A G48U, the self-cleavage came to 0.7.

Take C26A G48A: the self-cleavage came to 0.03.

For C26A G48C, the self-cleavage worked out at 0.1.

Take C26U G50U: the self-cleavage was determined as 0.52.

For C26U G50C, the self-cleavage was found to be 0.26.

For the variant C26U G50A, the self-cleavage was 0.92.

With C26A C31A, the self-cleavage came out at 0.02.

As for C26A C31U, the self-cleavage is 0.06.

In the case of C26A C31G, the self-cleavage was 0.03.
